Assay outcomes: PubChem, several laboratories
Shown are actives, neighbours in structure and some others; about 2.6% of the full set was active somewhere.
SENP7 block = SENP7 protease inhibitors, primary screen, biochemical, luminescence, uHTS; AID 434973, 2010; inhibition, % at 5 µM; recombinant SENP7, Z-RLRGG-aminoluciferin luminescence, 40 min; hit rate 1.5% among 330,000;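 active = inhibition above about 50% at the single test dose, limit read from the data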;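 note: plate controls were DMSO with enzyme for no effect and no enzyme buffer wells for full effect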
Platelet DG rel = inhibitors of platelet dense granule secretion, primary screen, cell-based, MLPCN, human platelets; human platelet-rich plasma, SFLLRN dense granule ATP release, luminescence; inhibition, %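 (compounds screened at 7.5 µM in platelet-rich plasma)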; hit rate 0.22% among 300,000;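 active = mean replicate score, as percent of positive control, at or above 50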
SENP6 inh = SENP6 protease inhibitors, primary screen, biochemical, luminescence, uHTS. Sentrin-specific protease 6 (Homo sapiens), Q9GZR1. Recombinant SENP6 catalytic domain, aminoluciferin luminescence. inhibition, % at 10 µM. hit rate 1.8% among 330,000. AID 2599, 2010;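 active = inhibition above about 50% at the single tested dose, limit read from the data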;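 note: plate controls were DMSO wells with enzyme for no effect and DMSO wells lacking enzyme for full effect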
Target sequence (Q9GZR1 628-1112 limits assumed): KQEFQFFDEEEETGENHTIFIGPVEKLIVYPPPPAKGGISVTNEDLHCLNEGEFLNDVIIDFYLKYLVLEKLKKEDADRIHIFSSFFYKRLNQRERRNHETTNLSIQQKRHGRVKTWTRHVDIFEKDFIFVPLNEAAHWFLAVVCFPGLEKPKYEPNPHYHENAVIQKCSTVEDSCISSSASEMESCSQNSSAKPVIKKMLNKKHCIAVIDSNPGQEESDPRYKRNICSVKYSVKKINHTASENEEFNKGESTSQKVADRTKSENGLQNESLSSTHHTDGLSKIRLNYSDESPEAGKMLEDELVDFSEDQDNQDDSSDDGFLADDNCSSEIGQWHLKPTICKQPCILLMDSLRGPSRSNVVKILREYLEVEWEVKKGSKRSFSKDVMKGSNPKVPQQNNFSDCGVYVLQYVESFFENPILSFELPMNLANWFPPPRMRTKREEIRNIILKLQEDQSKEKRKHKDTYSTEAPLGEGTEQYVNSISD
SENP1 FRET inh = human SENP1 catalytic domain inhibitors, primary screen, biochemical, FRET, uHTS | inhibition, % at 10 µM | recombinant SENP1 catalytic domain, CyPet-SUMO1-YPet FRET cleavage | hit rate 0.21% among 360,000;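 active = inhibition at least 30% at 10 µM, raw YFP signal under a set limit, fluorescence ratio 0.5 to 1.5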;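 note: 0% = enzyme with DMSO and 100% = no enzyme wells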
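material = recombinant human SENP1 catalytic domain, His6-tagged | quantity = 20 pM enzyme | reagent = 25 nM SUMO1 FRET substrate | compound dosing = 10 µM single point, 0.5% DMSO | timing = 50 min enzyme reaction, room temperature, light-protected | detection = FRET, CFP and YFP emission | control set = no-enzyme low, enzyme-DMSO high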
SENP8 block-1 = SENP8 protease inhibitors, primary screen, biochemical, luminescence. hit rate 1.2% among 330,000. Sentrin-specific protease 8 (Homo sapiens), Q96LD8. purified SENP8, Z-RLRGG-aminoluciferin cleavage. inhibition, % at 10 µM; in the data active = inhibition above about 50%
SENP8 block-2 = human SENP8 protease inhibitors, primary screen, biochemical, fluorescence, Nedd8 protein substrate, uHTS. Sentrin-specific protease 8 (Homo sapiens), Q96LD8. hit rate 0.64% among 360,000. inhibition, % at 20 µM. AID 602440, 2012. recombinant SENP8; in the data active = inhibition mostly above about 40%, no sharp cut-off; inactive = mostly below about 27%
SENP8 conf = human SENP8 protease inhibitors, confirmation, biochemical, Nedd8 protein substrate, single concentration; shares compounds with SENP8 block-2; purified SENP8, Nedd8-AMC/pro-Nedd8 cleavage fluorescence, 30 min; inhibition, % at 25 µM; hit rate 15% among 1,400; AID 624319, 2012; in the data active = inhibition mostly above about 39%, no sharp cut-off; inactive = mostly below about 34%
Starred values were filed as active, the others as inactive; x = no result shown.

SMILES | SENP7 block | Platelet DG rel | SENP6 inh | SENP1 FRET inh | SENP8 block-1 | SENP8 block-2 | SENP8 conf
O=C(Nc1ccc(S(=O)(=O)Nc2cnc3ccccc3n2)cc1)c1cc(F)c(F)cc1Cl | -4.2 | -6.9 | 7.0 | 0.9 | -2.4 | -294.0 | x
CCC(=O)N(Cc1ccco1)c1nc(C(=O)Nc2ccc(Cl)cc2)c(C)s1 | 2.7 | -7.4 | 7.2 | -23.1 | 4.3 | 1.3 | x
CC(C)=CCc1c(O)cc2c(c1O)C(=O)CC(c1ccccc1)O2 (centres undefined) | 6.1 | 0.6 | -13.8 | 2.3 | -10.8 | 41.6* | 14.3
O=c1[nH][nH]c(=O)c2nc(Nc3ccccc3)ncc12 | x | x | x | 1.8 | x | 18.9 | x
Nc1ccc(S(=O)(=O)NC2(C(F)(F)F)NC(=O)N(Cc3ccccc3)C2=O)cc1 (centres undefined) | 9.9 | -5.6 | -0.6 | 2.5 | -1.9 | 15.2 | x
Cc1[nH][nH]c(=O)c1C(c1cc(Br)ccc1O)c1c(C)[nH][nH]c1=O | 3.7 | -4.3 | 15.1 | -2.9 | 4.0 | 41.8* | 39.5
COc1cc(O)c2c(c1)OC(c1ccc(O)cc1)CC2=O (centres undefined) | 0.0 | -2.7 | -9.4 | -2.7 | 5.9 | 73.8* | 18.2
O=C(CCCCCNC(=O)N1CCn2c1nc1ccccc12)N[C@H](C(=O)O)c1ccccc1 | 3.0 | 2.2 | 2.0 | 3.5 | 2.0 | 52.4* | 20.3
O=C1Nc2ccc(Br)cc2C12NNc1ccccc1O2 (centres undefined) | 8.9 | -3.8 | -36.5 | 58.1 | -13.9 | 43.3* | 18.1
C/C(=C\C(=O)c1ccccc1)Nc1ccc2c(c1)OCO2 | 0.9 | -9.5 | -11.0 | -4.3 | -17.9 | 66.9* | 20.7
Cc1cccc(NC(=O)c2ccco2)c1C | 9.9 | 6.6 | -8.1 | 0.5 | -7.5 | 11.9 | x
Cc1ccc(C2=NCCn3nc4cc([N+](=O)[O-])ccc4c32)cc1 | -9.1 | -0.4 | -17.2 | 4.5 | -16.1 | -27.5 | x
COc1ccc(Nc2nc(=O)c3cc([N+](=O)[O-])ccc3s2)cc1 | x | 3.0 | x | -0.8 | x | 55.4* | 22.5
Cc1ccc(/C=N/N2C(=S)SC(C)(C)C2N(O)C(=O)Nc2ccc([N+](=O)[O-])cc2)cc1 (centres undefined) | 0.8 | 2.4 | -7.8 | 1.9 | -1.2 | 40.1* | 5.9
Cc1nnc(SCCOc2ccccc2)s1 | 8.6 | -3.6 | -8.0 | 1.5 | -3.2 | -18.1 | x
Cc1cccc(C)c1N/C=C/c1onc(C)c1[N+](=O)[O-] | 2.0 | 30.7 | 7.7 | -50.0 | -1.4 | 31.5 | x
CC1(C(=O)NS(=O)(=O)C2CC2)CCN(C(=O)c2c(F)cccc2F)C1 (centres undefined) | x | x | x | 3.4 | x | 18.8 | x
O=c1cc(CN2CCCCC2)c2c(ccc3ccccc32)o1 | x | x | x | -0.5 | x | -60.6 | x
COc1cccc(N=Nc2c(=O)[nH]n3c(=O)cc(C)[nH]c23)c1 | -6.5 | 6.4 | 12.5 | 2.8 | -3.8 | 47.5* | 32.1
O=C(N=Nc1c(O)[nH]c2ccccc12)Nc1ccccc1 | x | x | x | 2.1 | x | 15.0 | x
O=C1Nc2cc(C(=O)N3CCN(c4ccccc4F)CC3)ccc2NC1CSCc1ccccc1F (centres undefined) | 1.6 | 0.3 | 3.0 | x | 12.8 | x | x
CCCNCc1cc(OC)c(OCCC)cc1Cl | 1.6 | 7.2 | 1.9 | 3.7 | -7.1 | 40.4* | -2.9
Cc1cc(C(=O)COC(=O)c2ccc[nH]c2=O)c(C)n1C1CC1 | -3.2 | -7.7 | -35.3 | 0.1 | -4.1 | 5.0 | x
O=C(/C=C/c1ccco1)OCC(=O)N1CCCCC1 | 0.8 | x | -11.0 | 0.7 | -11.8 | 11.7 | x
O=C(COC(=O)c1ccc([N+](=O)[O-])o1)NC1CCS(=O)(=O)C1 (centres undefined) | 4.1 | 0.9 | -8.3 | 1.0 | 3.0 | 50.1* | 89.5*
CC(=O)c1cccc(NC(=O)N2CCCC2C(=O)Nc2cccc(C)c2)c1 (centres undefined) | -2.8 | 1.3 | -7.7 | 1.2 | -7.6 | 42.0* | -19.6
